Assay results from ChEMBL document CHEMBL1137637, “Quinuclidine derivatives as potential antiparasitics” (Antimicrob Agents Chemother, 2007).
≈ marks a conversion by molar mass, not a printed value.

What was measured:
Leishmania amazonensis [1] = assay: Inhibition of sterol biosynthesis in Leishmania mexicana amazonensis promastigotes assessed as reduction in endogenous 5-dehydro episterol level at 10 uM after 96 hrs by gas-liquid chromatography; type: functional; design: scale not given: the % may be the effect or the level left
Outline: (§1)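 L. mexicana promastigotes exposed to compound for 96 h. Total lipids extracted and neutral sterols separated from polar lipids by silicic acid column chromatography. Sterols analysed by TLC and by quantitative capillary gas-liquid chromatography with mass spectrometry. Composition expressed as mass % of free sterols, compared with untreated control.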

Trypanosoma cruzi = assay: Antitrypanosomal activity against trypomastigotes of Trypanosoma cruzi Tulahuen C2C4 containing lacZ gene in rat L6 cells after 4 days by chlorophenol red-beta-D-galactopyranoside/Nonidet assay; type: functional, organism-based; details: Tulahuen C2C4, L6, 96 h
Outline: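 L-6 rat myoblasts seeded at 2,000 cells/well in RPMI 1640 with 10% FBS and 2 mM L-glutamine. After 24 h, 5,000 T. cruzi Tulahuen C2C4 lacZ trypomastigotes added with serial drug dilution. Incubated at 37°C in 5% CO2 for 4 days. CPRG/Nonidet substrate added and colour read at 540 nm after 2–4 h. IC50 from sigmoidal curve. Duplicate determinations.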

Leishmania amazonensis [2] = assay: Antileishmanial activity against Leishmania mexicana amazonensis promastigotes by trypan blue exclusion method; type: functional, organism-based
Outline: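 L. mexicana amazonensis promastigotes cultured in liver infusion-tryptose medium with lactalbumin and 10% FCS at 26°C, unagitated. Cultures started at 2 × 10⁶ cells/ml and drug added at 0.5–1 × 10⁷ cells/ml. Density counted by electronic particle counter and hemocytometer. Viability by trypan blue exclusion. Triplicate growth experiments.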

L6 = assay: Cytotoxicity against rat L6 cells after 72 hrs by resazurin assay; type: cell-based; details: L6, 72 h
Outline: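 L-6 cells seeded at 4 × 10⁴ cells/ml in RPMI 1640 with 10% FBS and 2 mM L-glutamine. After 24 h, medium replaced with serial drug dilution and incubated for 72 h at 37°C in 5% CO2. Resazurin added for 2–4 h, fluorescence read at ex 536/em 588 nm. IC50 from sigmoidal curve. Duplicate, with an independent repeat for actives.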

Leishmania donovani = assay: Antileishmanial activity against Leishmania donovani MHOM/ET/67/L82 axenic amastigotes after 72 hrs by resazurin assay; type: functional, organism-based; details: MHOM/ET/67/L82, 72 h
Outline: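 L. donovani MHOM/ET/67/L82 amastigotes grown axenically at 37°C in synthetic minimal medium at pH 5.4 with 10% heat-inactivated FBS under 5% CO2. 1 × 10⁵ amastigotes per well with seven threefold dilutions, 30 to 0.041 μg/ml. After 72 h, resazurin added for 2–4 h more. Fluorescence read at ex 536/em 588 nm. IC50 taken from sigmoidal curve. Run in duplicate, with an independent repeat for actives.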

Leishmania amazonensis [3] = assay: Inhibition of sterol biosynthesis in Leishmania mexicana amazonensis promastigotes assessed as reduction in exogenous cholesterol level at 10 uM after 96 hrs by gas-liquid chromatography; type: functional; design: scale not given: the % may be the effect or the level left; outline: as §1
[4] = target: T1, Farnesyltransferase, putative (Leishmania major, UniProt Q4Q5W4); assay: Inhibition of Leishmania major recombinant squalene synthase expressed in Escherichia coli by liquid scintillation counter
T1 sequence (Q4Q5W4 whole entry): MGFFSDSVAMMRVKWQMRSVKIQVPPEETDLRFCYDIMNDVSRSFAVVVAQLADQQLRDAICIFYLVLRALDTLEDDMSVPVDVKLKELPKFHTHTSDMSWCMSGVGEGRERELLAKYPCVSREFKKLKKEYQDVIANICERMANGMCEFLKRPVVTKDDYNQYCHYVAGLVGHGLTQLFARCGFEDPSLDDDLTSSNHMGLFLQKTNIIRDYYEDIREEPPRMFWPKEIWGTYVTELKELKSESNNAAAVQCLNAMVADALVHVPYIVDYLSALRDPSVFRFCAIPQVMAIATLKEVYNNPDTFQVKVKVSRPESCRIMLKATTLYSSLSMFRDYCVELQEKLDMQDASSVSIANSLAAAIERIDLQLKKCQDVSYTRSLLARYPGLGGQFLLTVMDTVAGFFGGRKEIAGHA
Outline: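 Soluble E. coli extract expressing L. major SQS truncated by 16 N-terminal and 40 C-terminal residues. Buffer: 50 mM phosphate pH 7.4, 20 mM MgCl2, 5 mM CHAPS, 1% Tween 80, 10 mM DTT, BSA, 0.25 mM NADPH, and a glucose-6-phosphate/G6PDH regenerating system. Substrate 0.5 μM radiolabelled farnesyl pyrophosphate. Squalene band counted by scintillation. IC50 from hyperbolic plot of five concentrations in duplicate, usually run twice.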

Leishmania amazonensis [5] = assay: Inhibition of sterol biosynthesis in Leishmania mexicana amazonensis promastigotes assessed as reduction in endogenous episterol level at 10 uM after 96 hrs by gas-liquid chromatography; type: functional; design: scale not given: the % may be the effect or the level left; outline: as §1
[6] = tested on: Trypanosoma brucei rhodesiense; assay: Trypanocidal activity against Trypanosoma brucei rhodesiense STIB 900 bloodstream form after 72 hrs by resazurin assay; type: functional, organism-based; details: STIB 900, 72 h
Outline: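 T. b. rhodesiense STIB 900 bloodstream forms in MEM with 2-mercaptoethanol and 15% heat-inactivated horse serum, with serial drug dilutions. Incubated 72 h at 37°C in 5% CO2. Resazurin added for 2–4 h more, fluorescence read at ex 536/em 588 nm. IC50 from sigmoidal curve. Duplicate, with an independent repeat for actives.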

Plasmodium falciparum = assay: Antiplasmodial activity after 48 hrs against chloroquine and pyrimethamine-resistant Plasmodium falciparum K1 in human erythrocytes by [3H]hypoxanthine uptake; type: functional, organism-based
Outline: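 P. falciparum K1 in human red cells in RPMI 1640 with 5% Albumax, exposed to serial drug dilutions. Incubated 48 h at 37°C under reduced oxygen, then 0.5 μCi [³H]hypoxanthine per well for 24 h more. Cells harvested onto glass-fibre filters and counted by scintillation. Result expressed as % of untreated control, with IC50 from sigmoidal curve. Duplicate, plus an independent repeat for actives.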

Leishmania amazonensis [7] = assay: Inhibition of sterol biosynthesis in Leishmania mexicana amazonensis promastigotes assessed as reduction in endogenous cholesta-5,7,24-trien-3beta-ol level at 10 uM after 96 hrs by gas-liquid chromatography; type: functional; design: scale not given: the % may be the effect or the level left; outline: as §1

| Structure (SMILES) | Activity (Leishmania amazonensis [1]) | IC50 (Trypanosoma cruzi) | MIC (Leishmania amazonensis [2]) | IC50 (L6) | IC50 (Leishmania donovani) | Activity (Leishmania amazonensis [3]) | IC50 [4] | Activity (Leishmania amazonensis [5]) | IC50 [6] | IC50 (Plasmodium falciparum) | Activity (Leishmania amazonensis [7]) |
| --- | --- | --- | --- | --- | --- | --- | --- | --- | --- | --- | --- |
| C1=C(c2cc3ccccc3o2)C2CCN1CC2 | 60% | 61.3 µM | > 10 µM | 177 µM | 82 µM | 12.2% | > 1 µM | 27.8% | 17.1 µM | 6.2 µM |  |
| COCCCOc1ccc(C#C[C@@]2(O)CN3CCC2CC3)c(Cc2ccccc2)n1 |  |  |  |  |  |  | 0.033 µM |  |  |  |  |
| CO[C@H]1CN(c2ccc(C#C[C@@]3(O)CN4CCC3CC4)c(Cc3ccccc3)n2)C[C@H]1O |  |  |  |  |  |  | 0.013 µM |  |  |  |  |
| Oc1ccc(C#CC2(O)CN3CCC2CC3)cc1 (stereo not drawn) | 64.2% | 90.4 µM | > 10 µM | > 370 µM | 20 µM | 20.1% | > 1 µM | 15.7% | 53 µM | 18.7 µM |  |
| OC1(C#Cc2cccnc2)CN2CCC1CC2 (stereo not drawn) | 75.9% | > 131 µM | > 10 µM | > 394 µM | 9.2 µM | 12.9% | > 1 µM | 11.2% | 173 µM | 18.9 µM |  |
| OC[C@H]1CC2CCN1C[C@@H]2C#Cc1cnc2ccccc2c1 (stereo partly drawn) | 69.7% | 33.8 µM | > 10 µM | 38.9 µM | 40.3 µM | 18.7% | > 1 µM | 11.6% | 10.9 µM | 2.7 µM |  |
| CCOC(=O)c1ccc(C#C[C@H]2CN3CCC2C[C@@H]3CO)cc1 (stereo partly drawn) | 55.5% | 18.8 µM | > 10 µM | 55.2 µM | > 96 µM | 23.6% | > 1 µM | 11.4% | 3.8 µM | 1.1 µM | 9.5% |
| OC1(C#Cc2cnccn2)CN2CCC1CC2 (stereo not drawn) | 52% |  | 3 µM (≈ 0.688 µg/mL) |  |  | 33.8% | > 1 µM | 14.2% |  |  |  |
| C1=C(c2cnc3ccccc3c2)C2CCN1CC2 | 74.5% | 51.1 µM | > 10 µM | 276 µM | 72.4 µM | 18.2% | > 1 µM | 7.3% | 22.4 µM | 15 µM |  |
| Cc1ccc(N)cc1C#CC1(O)CN2CCC1CC2 (stereo not drawn) | 72.8% | > 117 µM | > 10 µM | > 351 µM | 28.5 µM | 20.7% | > 1 µM | 6.5% | 62.4 µM | 11.7 µM |  |
| OC1(C#Cc2ccc3cc[nH]c3c2)CN2CCC1CC2 (stereo not drawn) | 62.6% | 26.2 µM | > 10 µM | > 338 µM | 11.4 µM | 19.9% | > 1 µM | 17.5% | 19.9 µM | 7.1 µM |  |
